pIC50, pKi: −log10 of the molar value.
How the values were obtained:
Cavia porcellus = organism: Cavia porcellus; assay: Percent maximal inhibition (Emax) was measured using guinea pig ileum assay (GPI).; assay type: functional
Mu-type opioid receptor [1] = target: T1, Mu-type opioid receptor (Rattus norvegicus, UniProt P33535); assay: Inhibitory activity measured against [3H]CTOP (Opioid receptor mu 1) in rat brain using radioreceptor binding assays.; assay type: tissue-based
Outline: (§1)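 Male Sprague-Dawley rat whole brain minus cerebellum, homogenised and washed three times (30 min at 25 °C in 50 mM Tris) to remove endogenous opioids. Homogenate at 0.5% final was incubated with 0.5 nM [3H]CTOP in 50 mM Tris-HCl pH 7.4 containing 5 mM MgCl2 and BSA 1 mg/mL for 120 min at 25 °C. Nonspecific binding was defined with 1 μM naltrexone. Bound ligand was collected by filtration and counted by scintillation; duplicates, 2–4 experiments.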

[2] = target: Delta-type opioid receptor (Mus musculus, UniProt P32300); assay: Inhibitory activity measured against Opioid receptor delta 1 using mouse vas deference assay (MVD).
Outline: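 Vas deferens from male ICR mice (25–30 g) in magnesium-free oxygenated Krebs bicarbonate at 37 °C under 0.5 g tension. Electrical stimulation at 0.1 Hz with 2.0-ms pulses at supramaximal voltage. Agonist contact was 3 min.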

[3] = target: T2, Delta-type opioid receptor (Rattus norvegicus, UniProt P33533); assay: Inhibitory activity measured against [3H]DPDPE (Opioid receptor delta 1 ligand) in rat brain using radioreceptor binding assays.; assay type: tissue-based
Outline: (§2)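 Male Sprague-Dawley rat brain membranes (minus cerebellum), washed three times to remove endogenous opioids. Specific binding was defined as that displaced by 1 μM naltrexone. Filtration and scintillation counting; duplicates, 2–4 experiments.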

Mu-type opioid receptor [4] = target: T1, Mu-type opioid receptor; assay: Binding affinity measured against [3H]CTOP (Opioid receptor mu 1) in rat brain using radioreceptor binding assays.; assay type: tissue-based; outline: as §1
[5] = target: T2, Delta-type opioid receptor; assay: Binding affinity measured against [3H]DPDPE (Opioid receptor delta 1 ligand) in rat brain using radioreceptor binding assays.; assay type: tissue-based; outline: as §2
Mu-type opioid receptor [6] = target: Mu-type opioid receptor (Cavia porcellus, UniProt P97266); assay: Inhibitory activity measured against Opioid receptor mu 1 using guinea pig ileum assay (GPI).; assay type: tissue-based
Outline: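 Longitudinal muscle-myenteric plexus from the ileum of male Hartley guinea pigs (150–400 g) in oxygenated Krebs bicarbonate at 37 °C under 1 g tension. Electrical stimulation at 0.1 Hz with 0.4-ms pulses at supramaximal voltage. Agonist exposure was 3 min, followed by rinse and 8 min re-equilibration. Percent inhibition of contraction was fitted to a logistic equation for IC50; duplicates, 2–4 experiments.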

Chain of Delta-type opioid receptor (Mus musculus, UniProt P32300) (P32300 whole entry): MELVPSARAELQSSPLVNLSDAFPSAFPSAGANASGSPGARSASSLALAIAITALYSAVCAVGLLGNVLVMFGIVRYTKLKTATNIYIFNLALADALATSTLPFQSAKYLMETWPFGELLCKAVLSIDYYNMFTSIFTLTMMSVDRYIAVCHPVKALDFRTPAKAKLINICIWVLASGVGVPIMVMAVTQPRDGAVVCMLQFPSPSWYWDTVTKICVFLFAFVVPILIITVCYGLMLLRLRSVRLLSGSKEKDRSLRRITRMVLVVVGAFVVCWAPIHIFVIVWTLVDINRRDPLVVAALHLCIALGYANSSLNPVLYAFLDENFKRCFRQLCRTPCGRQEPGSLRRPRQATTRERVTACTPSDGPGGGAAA
Chain of Mu-type opioid receptor (Cavia porcellus, UniProt P97266) (P97266 whole entry): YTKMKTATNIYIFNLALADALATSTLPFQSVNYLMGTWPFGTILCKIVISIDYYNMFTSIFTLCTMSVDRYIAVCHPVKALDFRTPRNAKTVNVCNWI
T1 sequence (P33535 whole entry): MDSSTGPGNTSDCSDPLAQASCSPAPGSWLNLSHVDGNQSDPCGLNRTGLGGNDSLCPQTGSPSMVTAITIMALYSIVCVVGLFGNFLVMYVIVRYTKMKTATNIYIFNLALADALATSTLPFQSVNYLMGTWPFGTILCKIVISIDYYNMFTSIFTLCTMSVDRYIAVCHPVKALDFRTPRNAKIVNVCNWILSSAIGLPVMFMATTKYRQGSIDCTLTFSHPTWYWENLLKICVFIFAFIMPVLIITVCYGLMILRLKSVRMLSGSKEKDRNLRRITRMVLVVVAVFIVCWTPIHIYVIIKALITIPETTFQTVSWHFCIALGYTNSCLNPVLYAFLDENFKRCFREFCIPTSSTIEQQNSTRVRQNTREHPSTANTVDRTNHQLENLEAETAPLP
T2 sequence (P33533 whole entry): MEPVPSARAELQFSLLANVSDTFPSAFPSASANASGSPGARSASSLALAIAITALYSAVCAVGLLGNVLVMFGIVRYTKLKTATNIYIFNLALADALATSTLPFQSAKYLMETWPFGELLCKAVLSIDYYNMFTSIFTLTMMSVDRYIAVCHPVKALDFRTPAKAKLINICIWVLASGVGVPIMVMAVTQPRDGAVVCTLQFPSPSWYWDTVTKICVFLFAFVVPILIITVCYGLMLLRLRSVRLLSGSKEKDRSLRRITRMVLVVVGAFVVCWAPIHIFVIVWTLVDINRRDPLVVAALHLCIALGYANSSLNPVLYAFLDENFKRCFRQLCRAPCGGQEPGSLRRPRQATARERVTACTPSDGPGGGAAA

| SMILES | E max (Cavia porcellus) | pIC50 (Mu-type opioid receptor [1]) | pIC50 [2] | pIC50 [3] | pKi (Mu-type opioid receptor [4]) | pKi [5] | pIC50 (Mu-type opioid receptor [6]) |
| --- | --- | --- | --- | --- | --- | --- | --- |
| C[C@H](c1ccc([N+](=O)[O-])cc1)[C@@H]1NC(=O)CNC(=O)[C@H](NC(=O)[C@@H](N)Cc2ccc(O)cc2)C(C)(C)SSC(C)(C)[C@H](C(=O)O)NC1=O [listing 1 of 2 here] | 74% |  |  |  |  |  |  |
| C[C@H](c1ccc([N+](=O)[O-])cc1)[C@H]1NC(=O)CNC(=O)[C@@H](NC(=O)[C@@H](N)Cc2ccc(O)cc2)C(C)(C)SSC(C)(C)[C@@H](C(=O)O)NC1=O (stereo in doubt; 6) | 73% | 5.66 | 8.34 | 8.16 | 6.28 | 8.26 | 4.59 |
| C[C@@H](c1ccccc1)[C@H]1NC(=O)CNC(=O)[C@H](NC(=O)[C@@H](N)Cc2ccc(O)cc2)C(C)(C)SSC(C)(C)[C@H](C(=O)O)NC1=O | 100% |  |  |  |  |  |  |
| C[C@H](c1ccccc1)[C@H]1NC(=O)CNC(=O)[C@H](NC(=O)[C@@H](N)Cc2ccc(O)cc2)C(C)(C)SSC(C)(C)[C@H](C(=O)O)NC1=O | 100% |  |  |  |  |  |  |
| C[C@H](c1ccc([N+](=O)[O-])cc1)[C@H]1NC(=O)CNC(=O)[C@@H](NC(=O)[C@@H](N)Cc2ccc(O)cc2)C(C)(C)SSC(C)(C)[C@@H](C(=O)O)NC1=O (stereo in doubt; 7) |  | < 5.00 | 6.20 | 6.65 |  | 6.74 | < 5.00 |
| C[C@H](c1ccc([N+](=O)[O-])cc1)[C@@H]1NC(=O)CNC(=O)[C@H](NC(=O)[C@@H](N)Cc2ccc(O)cc2)C(C)(C)SSC(C)(C)[C@H](C(=O)O)NC1=O [listing 2 of 2 here] |  | 6.98 | 7.57 | 8.38 | 7.62 | 8.47 | 5.57 |
| C[C@@H](c1ccc([N+](=O)[O-])cc1)[C@H]1NC(=O)CNC(=O)[C@H](NC(=O)[C@@H](N)Cc2ccc(O)cc2)C(C)(C)SSC(C)(C)[C@H](C(=O)O)NC1=O [listing 1 of 2 here] | 66% |  |  |  |  |  |  |
| C[C@H](c1ccccc1)[C@@H]1NC(=O)CNC(=O)[C@H](NC(=O)[C@@H](N)Cc2ccc(O)cc2)C(C)(C)SSC(C)(C)[C@H](C(=O)O)NC1=O (stereo in doubt; 4) | 56% |  |  |  |  |  |  |
| C[C@@H](c1ccc([N+](=O)[O-])cc1)[C@H]1NC(=O)CNC(=O)[C@H](NC(=O)[C@@H](N)Cc2ccc(O)cc2)C(C)(C)SSC(C)(C)[C@H](C(=O)O)NC1=O [listing 2 of 2 here] |  | 5.99 | 5.75 | 6.65 | 6.62 | 6.74 | 4.91 |
